Experimental data taken from ChEMBL document CHEMBL3739266, “Synthesis and pharmacological evaluation of some new fluorine containing hydroxypyrazolines as potential anticancer and antioxidant agents” (Eur J Med Chem, 2015).
≈ marks a conversion by molar mass, not a printed value.

Key:
[1] = Antioxidant activity assessed as DPPH free radical scavenging activity at 100 ug/ml after 30 mins by spectrophotometric assay; assay type: physicochemical; conditions: 0.5 h
How it was run: (§1)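 Test samples at 25, 50 and 100 μg/mL in methanol, 1 mL added to 4 mL of 0.004% (w/v) methanolic DPPH. Scavenging expressed as percent inhibition relative to a control with all reagents except test compound. Ascorbic acid served as reference antioxidant.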

[2] = Antioxidant activity assessed as DPPH free radical scavenging activity after 30 mins by spectrophotometric assay; assay type: physicochemical; how it was run: as §1
[3] = Antioxidant activity assessed as DPPH free radical scavenging activity at 25 ug/ml after 30 mins by spectrophotometric assay; assay type: physicochemical; conditions: 0.5 h; how it was run: as §1
[4] = Antioxidant activity assessed as DPPH free radical scavenging activity at 50 ug/ml after 30 mins by spectrophotometric assay; assay type: physicochemical; conditions: 0.5 h; how it was run: as §1
[5] = tested on: Vero; test: Cytotoxicity against African green monkey Vero cells assessed as growth inhibition after 48 hrs by MTT assay; assay type: cell-based; conditions: Chlorocebus sabaeus
How it was run: (§2)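 MTT colorimetric assay in 96-well plates. Cells exposed to compounds for 48 h, then tetrazolium reduction to formazan was read as absorbance. IC50 taken from plotted dose–response curves. Values are mean ± SD of three independent experiments. Doxorubicin served as positive control.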

[6] = tested on: MDA-MB-231; test: Cytotoxicity against human MDA-MB-231 cells assessed as growth inhibition after 48 hrs by MTT assay; assay type: functional, cell-based; conditions: MDA-MB-231, 48 h; how it was run: as §2

| inhibition (INH) [1] | IC50 [2] | inhibition (INH) [3] | inhibition (INH) [4] | Structure (SMILES) | IC50 [5] | IC50 [6] |
| --- | --- | --- | --- | --- | --- | --- |
| 87.22% | 15.17 µg/mL (≈ 86.1 µM) | 82.39% | 83.52% | O=C1O[C@H]([C@@H](O)CO)C(O)=C1O [ASCORBIC ACID] | – | – |
| – | – | – | – | COc1cccc2c1C(=O)c1c(O)c3c(c(O)c1C2=O)C[C@@](O)(C(=O)CO)C[C@@H]3O[C@H]1C[C@H](N)[C@H](O)[C@H](C)O1 [DOXORUBICIN] | > 100000 nM | 910 nM |
